This note sets out measurements from ChEMBL document CHEMBL5500359, “Identification of a new bisindolinone arresting IGROV1 cells proliferation” (Eur J Med Chem, 2024).

In assay [1] the test system is Renal cancer cell line. Briefly: Cytostatic activity against human Renal cancer cells incubated for 48 hrs by SRB assay. The class given is functional. A digest of the protocol: (§1)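 NCI-60 five-concentration screen: lines seeded 5×10^3–4×10^4 cells/well depending on line; compound diluted in fresh medium at scalar concentrations 0–100 or 0–1000 μM; 48 h exposure, in situ fixation, sulforhodamine B protein staining, optical density read; GI50, TGI and LC50 per NCI procedures; panel mean = mean graph midpoint.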
Background: In SRB staining, fixed cells bind dye roughly in proportion to their protein.

For assay [2], the system named is Ovarian cancer cell line. Briefly: Cytotoxicity against human Ovarian cancer cells incubated for 48 hrs by SRB assay. The class given is functional. An outline of the steps: as §1
The subject of assay [3] is Prostatic carcinoma cell. Briefly: Cell growth inhibition of human Prostate carcinoma cells incubated for 48 hrs by SRB assay. It is filed as functional. An outline of the steps:
as §1

The test system of assay [4] is Breast cancer cell line. Briefly: Cell growth inhibition of human Breast cancer cells incubated for 48 hrs by SRB assay. The class given is functional. The following applies: read-out: LC50 (the source's name). An outline of the steps: (§2)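 NCI DTP five-concentration screen. Cells were seeded at 5 × 10³–4 × 10⁴ cells/well, depending on the line. Compounds were diluted in fresh medium and added at scalar concentrations over 0–1000 µM or 0–100 µM. After 48 h the cells were fixed in situ, stained with sulforhodamine B, and optical density was read. GI50, TGI and LC50 were derived by NCI procedures, and the panel mean is the mean graph midpoint.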

A short description of assay [5]: Cytotoxicity against human Leukemia cancer cells incubated for 48 hrs by SRB assay. The class given is functional. The settings on record: Leukemia cell, read-out: LC50 (the source's name). A digest of the protocol: as §2
In assay [6] the test system is Renal cancer cell line. Briefly: Cell growth inhibition of human Renal cancer cells incubated for 48 hrs by SRB assay. The class given is functional. A digest of the protocol: as §1
For assay [7], the system named is Panel NCI-60 (60 carcinoma cell lines). Briefly: Cytostatic activity against human Panel NCI-60 (60 carcinoma cell lines) incubated for 48 hrs by SRB assay. It is filed as functional. A digest of the protocol: as §1
Assay [8] can be described thus: Cell growth inhibition of human Leukemia cancer cells incubated for 48 hrs by SRB assay. The class given is functional. An outline of the steps: as §1
The subject of assay [9] is Breast cancer cell line. Briefly: Cytostatic activity against human Breast cancer cells incubated for 48 hrs by SRB assay. It is filed as functional. A digest of the protocol: as §1
The test system of assay [10] is Colon carcinoma cell. Briefly: Cytostatic activity against human Colon carcinoma cells incubated for 48 hrs by SRB assay. The class given is functional. An outline of the steps: as §1
The subject of assay [11] is Ovarian cancer cell line. Briefly: Cytostatic activity against human Ovarian cancer cells incubated for 48 hrs by SRB assay. The class given is functional. An outline of the steps: as §1
Assay [12] deals with CNS carcinoma cell. Briefly: Cytostatic activity against human CNS carcinoma cells incubated for 48 hrs by SRB assay. It is filed as functional. An outline of the steps:
as §1

Assay [13] deals with Melanoma cell line. Briefly: Cell growth inhibition of human Melanoma cells incubated for 48 hrs by SRB assay. It is filed as functional. A digest of the protocol:
as §1

Assay [14] concerns NSCLC. Briefly: Cell growth inhibition of human NSCLC cells incubated for 48 hrs by SRB assay. The class given is functional. An outline of the steps: as §1
A short description of assay [15]: Cytostatic activity against human Leukemia cancer cells incubated for 48 hrs by SRB assay. It is filed as functional, Leukemia cell. A digest of the protocol:
as §1

The test system of assay [16] is CNS carcinoma cell. Briefly: Cell growth inhibition of human CNS carcinoma cells incubated for 48 hrs by SRB assay. It is filed as functional. An outline of the steps: as §1
Assay [17] deals with Panel NCI-60 (60 carcinoma cell lines). Briefly: Cell growth inhibition of human Panel NCI-60 (60 carcinoma cell lines) incubated for 48 hrs by SRB assay. It is filed as functional. An outline of the steps: as §1
The test system of assay [18] is Melanoma cell line. Briefly: […] against human Melanoma cells incubated for 48 hrs by SRB assay. It is filed as functional. The settings on record: read-out: LC50 (the source's name). A digest of the protocol: as §2
Assay [19] relates to Colon carcinoma cell. Briefly: Cytotoxicity against human Colon carcinoma cells incubated for 48 hrs by SRB assay. It is filed as functional. An outline of the steps: as §1
The test system of assay [20] is Breast cancer cell line. Briefly: Cytotoxicity against human Breast cancer cells incubated for 48 hrs by SRB assay. The class given is functional. A digest of the protocol:
as §1

As a reminder, the GI50 is the concentration that inhibits growth by half. High values mean lower sensitivity of the cells, low ones greater sensitivity of the cells. The term TGI denotes the concentration at which net growth stops. A low value points to more potent growth arrest.

As to `O=C1Nc2cccc(F)c2/C1=C\c1cccc(/C=C2/C(=O)Nc3cccc(F)c32)c1`, the GI is 4.17 µM in [1]; 33.88 µM in assay [2]; 2.14 µM in assay [3]; 5.13 µM in assay [7]; 4.27 µM in assay [12]; 1.7 µM in [13]. Further, the GI worked out at 2.4 µM in [14], 6.92 µM in assay [15], 6.76 µM in assay [19] and 16.98 µM in assay [20]. Further, the CC50 in [4] stood at 2 µM; in assay [5] it was 100 µM; in assay [18], 3.72 µM. Further, the GI50 in assay [6] worked out at 1.86 µM; in [8], 1.23 µM; in assay [16] it was 1.82 µM; in assay [17], 1.91 µM. Besides, the TGI in [9] was 6.17 µM; in [10], 3.31 µM; in assay [11], 7.59 µM.
For the compound `CC(C)(C)c1cc(/C=C2/C(=O)Nc3ccc(F)cc32)c(O)c(/C=C2/C(=O)Nc3ccc(F)cc32)c1`, the GI in assay [1] is 14.13 µM; in assay [2] it was 47.86 µM; in [3] it was 3.89 µM; in assay [7], 13.8 µM; in [12], 12.02 µM; in assay [13] it was 3.02 µM. The GI in [14] turned out to be 4.17 µM; in assay [15], 12.02 µM; in [19], 42.66 µM; in assay [20] it was 46.77 µM. In addition, the results for the CC50 in [4], in [5] and in assay [18] were 3.8 µM, 60.3 µM and 9.77 µM, respectively. Moreover, the GI50 was determined as 4.68 µM in assay [6], 3.09 µM in assay [8], 2.95 µM in assay [16] and 3.8 µM in assay [17]. Further, the TGI in assay [9] is 19.5 µM; in [10] it was 14.8 µM; in assay [11], 15.8 µM.
Take `COc1ccc2c(c1)/C(=C\c1cc(C(C)(C)C)cc(/C=C3/C(=O)N(C)c4ccc(OC)cc43)c1O)C(=O)N2C`: the GI in [1] is 8.32 µM; in [2], 28.18 µM; in assay [3], 3.09 µM; in assay [7], 6.61 µM; in [12], 4.9 µM; in assay [13], 1.86 µM. Besides, the GI was 2.34 µM in [14], 20.42 µM in assay [15], 16.98 µM in assay [19] and 36.31 µM in assay [20]. Also, the CC50 in assay [4] was 2.24 µM; in [5] it was 100 µM; in [18], 3.98 µM. Also, the GI50 in assay [6] came to 2.51 µM; in assay [8] it was 2.82 µM; in assay [16], 1.91 µM; in assay [17], 2.24 µM. The TGI was determined as 6.17 µM in assay [9], 4.79 µM in [10] and 7.24 µM in assay [11].
Turning to `CC(C)(C)c1cc(/C=C2/C(=O)Nc3cccc(F)c32)c(O)c(/C=C2/C(=O)Nc3cccc(F)c32)c1`, the GI in assay [1] came out at 7.24 µM; in assay [2], 15.49 µM; in assay [3] it was 2.75 µM; in assay [7], 6.46 µM; in assay [12], 6.46 µM; in assay [13] it was 2.29 µM. Moreover, the GI in assay [14] came to 2.14 µM; in assay [15], 4.79 µM; in assay [19], 16.98 µM; in assay [20], 33.88 µM. Besides, the CC50 in [4] is 2.04 µM; in assay [5], 22.9 µM; in assay [18], 5.5 µM. Also, the GI50 in assay [6] worked out at 2.45 µM; in assay [8] it was 1.58 µM; in assay [16], 2.09 µM; in assay [17], 2.14 µM. Moreover, the results for the TGI in assay [9], in assay [10] and in [11] were 8.51 µM, 6.46 µM and 5.89 µM, respectively.
For `COc1cc2c(/C=C3/C(=O)N(C)c4cc5c(cc43)/C(=C\c3c(Cl)[nH]c4cc(C)c(OC)cc34)C(=O)N5C)c(Cl)[nH]c2cc1C`, the GI was 7.24 µM in assay [1]; 45.71 µM in assay [2]; 1.82 µM in assay [3]; 7.59 µM in assay [7]; 7.76 µM in [12]; 2.34 µM in assay [13]. Moreover, the GI in [14] is 2.19 µM; in assay [15] it was 5.37 µM; in assay [19], 9.77 µM; in assay [20] it was 33.11 µM. Further, the CC50 is 24.6 µM in assay [4], 42.7 µM in assay [5] and 6.46 µM in assay [18]. For the same compound, the GI50 in assay [6] was 1.95 µM; in assay [8], 1.2 µM; in [16] it was 1.82 µM; in assay [17], 2.04 µM. For the same compound, the TGI in assay [9] turned out to be 10 µM; in assay [10] it was 4.17 µM; in assay [11], 10.7 µM.
Consider `O=C1Nc2cc(Cl)ccc2/C1=C\c1cccc(/C=C2/C(=O)Nc3cc(Cl)ccc32)c1`, for which the GI in [1] came out at 8.51 µM; in [2] it was 44.67 µM; in assay [3], 2.14 µM; in assay [7] it was 7.59 µM; in assay [12] it was 5.89 µM; in [13], 2.19 µM. Also, the GI was 3.39 µM in assay [14], 11.22 µM in [15], 11.22 µM in assay [19] and 37.15 µM in [20]. Also, the values for the CC50 in [4], in [5] and in assay [18] were 2.45 µM, 100 µM and 5.25 µM, respectively. Besides, the GI50 in assay [6] came out at 3.09 µM; in assay [8], 2.4 µM; in [16], 2.29 µM; in assay [17], 2.57 µM. Moreover, the TGI in [9] amounted to 6.92 µM; in assay [10], 4.68 µM; in assay [11], 8.91 µM.
